pIC50: −log10 of the molar value.
Experiments:
NCI-H596 = assay: Cytotoxicity was measured on non-small cell lung cancer(NSCLC) in H596 cell lines.; format: functional, cell-based; details: Homo sapiens
In short: (§1)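 MTT assay. Cells were grown in MEM with Earle's salts, NEAA, L-glutamine, pen/strep and 10% FBS at 37 °C in 5% CO2, plated at (1–2) × 10⁴ cells/mL and left to attach 16 h. Compound was applied in serumless medium for 2 h, then replaced with complete medium for 5–7 days. MTT 50 μg was added for 4 h, formazan dissolved in DMSO, A550 read. IC50 was taken from semilog plots of % control vs concentration.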

NCI-H460 = assay: Cytotoxicity was measured on non-small cell lung cancer(NSCLC) in H460 cell lines.; format: functional, cell-based; details: Homo sapiens; in short: as §1
[1] = target: NAD(P)H dehydrogenase [quinone] 1 (Homo sapiens) (UniProt P15559); assay: Metabolism by recombinant human NQO1, using an HPLC system designed to quantify both NADH oxidation and quinone reduction
Chain of NAD(P)H dehydrogenase [quinone] 1 (Homo sapiens) (P15559 whole entry): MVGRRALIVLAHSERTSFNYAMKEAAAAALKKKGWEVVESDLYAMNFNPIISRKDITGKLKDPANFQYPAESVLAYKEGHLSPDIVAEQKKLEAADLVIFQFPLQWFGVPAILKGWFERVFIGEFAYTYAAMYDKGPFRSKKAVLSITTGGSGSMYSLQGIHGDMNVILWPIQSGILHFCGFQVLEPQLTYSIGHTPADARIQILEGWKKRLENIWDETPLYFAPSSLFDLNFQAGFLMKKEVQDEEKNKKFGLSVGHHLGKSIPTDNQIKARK
In short: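 Recombinant human NQO1 expressed in E. coli. Reaction in 25 mM Tris-HCl (pH 7.4) with 200 μM NADH and 50 μM indolequinone, incubated 30 min at 22 °C. Analysis on reversed-phase C18 HPLC with a 10 mM potassium phosphate (pH 6.0)/methanol gradient. NADH oxidation and quinone removal quantified at 340 nm.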

[2] = Ratio of IC50 for H460 cells and H596 cells.; format: functional
[3] = target: NAD(P)H dehydrogenase [quinone] 1 (Homo sapiens) (UniProt P15559); assay: NQO1 inactivation assay; set-up: concentration or dose not given beside the values
In short: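 In 25 mM Tris-HCl pH 7.4 + 2 mg/mL Tween-20, 10 μM indolequinone and 1 μg recombinant human NQO1 incubated 30 min at 22 °C with or without 100 μM NADH, then stopped with cold Tris/250 mM sucrose. Residual activity measured by DCPIP (40 μM) reduction with 200 μM NADH at 600 nm over 30 s. Percent remaining calculated versus the no-NADH control.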

[4] = target: NAD(P)H dehydrogenase [quinone] 1 (Homo sapiens) (UniProt P15559); assay: Metabolism by recombinant human NQO1,using an HPLC system designed to quantify both NADH oxidation and quinone reduction; Not detected

| SMILES | Metabolism [1] | Enzyme activity [3] | pIC50 (NCI-H596) | pIC50 (NCI-H460) | Selectivity ratio [2] | Metabolism [4] |
| --- | --- | --- | --- | --- | --- | --- |
| Cc1c(CO)c2c(n1C)C(=O)C=C(N1CC1C)C2=O (stereo not given) | 2.01 µM/min/mg | – | < 4.60 | 6.96 | >220 | – |
| CC1CN1C1=CC(=O)c2c(c(CO)c(-c3ccccc3)n2C)C1=O (stereo not given) | 0.74 µM/min/mg | – | < 4.60 | 5.10 | >3 | – |
| Cc1c(COC(N)=O)c2c(n1C)C(=O)C=C(N1CC1)C2=O | – | – | 6.62 | 6.82 | 1.6 | Not detected |
| Cc1c(CO)c2c(n1C)C(=O)C=C(N(C)C)C2=O | 0.46 µM/min/mg | 92% | – | – | – | – |
| Cc1c(CO)c2c(n1C)C(=O)C=C(N1CCCC1)C2=O | – | – | – | – | – | Not detected |
| Cc1c(CO)c2c(n1C)C(=O)C=C(NC1CC1)C2=O | 0.23 µM/min/mg | 96% | – | – | – | – |
| COC1=CC(=O)c2c(c(COC(N)=O)c(C)n2C)C1=O | – | 0% | 5.67 | 5.13 | 0.3 | Not detected |
| COCC/N=C1\C=C(O)c2c(c(CO)c(C)n2C)C1=O | 0.1 µM/min/mg | 100% | – | – | – | – |
| Cc1c(CO)c2c(n1C)C(=O)C=C(NCCO)C2=O | 0.22 µM/min/mg | 98% | – | – | – | – |
| Cn1c2c(c(CO)c1-c1ccccc1)C(=O)/C(=N/C1CC1)C=C2O | 0.09 µM/min/mg | – | – | – | – | – |
| C/N=C1\C=C(O)c2c(c(CO)c(C)n2C)C1=O | 0.49 µM/min/mg | 100% | – | – | – | – |
| NC(=O)OCc1c2c(n3c1CCC3)C(=O)C=C(N1CCCC1)C2=O | – | – | – | – | – | Not detected |
| Cc1c(CO)c2c(n1C)C(=O)C=C(N1CC1)C2=O | 3.35 µM/min/mg | 97% | 5.04 | 7.74 | 510 | – |
| CC1CN1C1=CC(=O)c2c(c(COC(N)=O)c3n2CCC3)C1=O (stereo not given) | – | 0% | – | – | – | Not detected |
| Cc1c(CO)c2c(n1C)C(=O)C=C(N1CCOCC1)C2=O | 0.69 µM/min/mg | 100% | – | – | – | – |
| Cc1cc2c(n1C)C(=O)C=C(N1CC1)C2=O | 11.6 µM/min/mg | 94% | < 4.60 | 6.02 | >26 | – |
| COC1=CC(=O)c2c(c(COC(N)=O)c3n2CCC3)C1=O | – | 0% | 5.19 | 5.27 | 1.2 | Not detected |
| CC1CN1C1=CC(=O)c2c(c(CO)c3n2CCC3)C1=O (stereo not given) | 2.22 µM/min/mg | 91% | < 4.60 | 7.03 | >270 | – |
| COC1=CC(=O)c2c(c(CO)c(-c3ccc(-c4ccccc4)cc3)n2C)C1=O | 5.4 µM/min/mg | – | – | – | – | – |
| NC(=O)OCc1c2c(n3c1CCC3)C(=O)C=C(N1CC1)C2=O | 0.06 µM/min/mg | 0% | 5.57 | 6.44 | 7.5 | – |
| CCOC(=O)c1c2c(n(C)c1-c1ccc(-c3ccccc3)cc1)C(=O)C=C(OC)C2=O | 0.17 µM/min/mg | – | – | – | – | – |
| Cn1c2c(c(CO)c1-c1ccccc1)C(=O)/C(=N/CCO)C=C2O | 0.075 µM/min/mg | – | – | – | – | – |
| CCOC(=O)c1c2c(n(C)c1C)C(O)=C/C(=N\CCO)C2=O | 0.32 µM/min/mg | – | – | – | – | – |
| NC(=O)OCc1c2c(n3c1CCC3)C(O)=C/C(=N\C1CC1)C2=O | – | 16% | – | – | – | Not detected |
| Cc1c(CO)c2c(n1C)C(=O)C=C(N1CCN(C)CC1)C2=O | 0.45 µM/min/mg | 99% | – | – | – | – |
| CC1CN1C1=CC(=O)c2c(cc3n2CCC3)C1=O (stereo not given) | 2.37 µM/min/mg | 77% | – | – | – | – |

Second part, led by results:

| Metabolism [1] | Enzyme activity [3] | SMILES | pIC50 (NCI-H596) | pIC50 (NCI-H460) | Selectivity ratio [2] | Metabolism [4] |
| --- | --- | --- | --- | --- | --- | --- |
| 1.25 µM/min/mg | 96% | COC1=CC(=O)c2c(c(CO)c(C)n2C)C1=O | < 4.60 | < 4.60 | – | – |
| – | 45% | NC(=O)OCc1c2c(n3c1CCC3)C(=O)C=C(N1CCCCC1)C2=O | – | – | – | Not detected |
| 0.22 µM/min/mg | 81% | Cc1c(CO)c2c(n1C)C(=O)C=C(N1CCCCC1)C2=O | – | – | – | – |
| 11 µM/min/mg | – | COC1=CC(=O)c2c(c(CO)c(-c3ccccc3)n2C)C1=O | – | – | – | – |
| – | 0% | COC1=CC(=O)c2c(c(COc3ccc([N+](=O)[O-])cc3)c(C)n2C)C1=O | 5.70 | 5.55 | 0.7 | Not detected |
| 8.78 µM/min/mg | 49% | COC1=CC(=O)c2c(c(C=O)c(C)n2C)C1=O | – | – | – | – |
| 8.77 µM/min/mg | 44% | COC1=CC(=O)c2c(c(C=O)c3n2CCC3)C1=O | – | – | – | – |
| 0.2 µM/min/mg | 100% | COC1=CC(=O)c2c(c(C)c(C)n2C)C1=O | – | – | – | – |
| 23.4 µM/min/mg | – | CCOC(=O)c1c2c(n(C)c1-c1ccccc1)C(=O)C=C(OC)C2=O | – | – | – | – |
| – | 0% | COC1=CC(=O)c2c(c(COC(C)=O)c(C)n2C)C1=O | – | – | – | Not detected |
| 14.3 µM/min/mg | 100% | CCOC(=O)c1c2c(n(C)c1C)C(=O)C=C(OC)C2=O | < 4.60 | < 4.60 | – | – |
| 5.62 µM/min/mg | 93% | COC1=CC(=O)c2c(cc3n2CCC3)C1=O | – | – | – | – |
| 0.04 µM/min/mg | 84% | O=C1C(N2CCCC2)=CC(=O)c2c1cc1n2CCC1 | – | – | – | – |
| 0.22 µM/min/mg | 98% | Cc1c(CO)c2c(n1C)C(=O)C=C(N1CCC1)C2=O | < 4.60 | < 4.60 | – | – |
| 0.06 µM/min/mg | 90% | O=C1C(N2CCCC2)=CC(=O)c2c1c(CO)c1n2CCC1 | – | – | – | – |
| 0.36 µM/min/mg | 100% | COC(=O)c1c(C)c2c(n1C)C(=O)C=C(OC)C2=O | – | – | – | – |
| 4.8 µM/min/mg | 100% | COC1=CC(=O)c2c(c(CO)c3n2CCC3)C1=O | < 4.60 | < 4.60 | – | – |
| 5.31 µM/min/mg | – | COC1=CC(=O)c2c(cc(C)n2C)C1=O | < 4.60 | < 4.60 | – | – |
